KCNK3 inh – human KCNK3 channel inhibition, primary screen; O14649; CHO-KCNK3 thallium flux, FluxOR fluorescence; hits give low values; B-score at 10 µM; 340,000 tested, 0.84% active;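 active means B-score under library mean minus 4 SD, starting fluorescence ratio at most library mean plus 5 SD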;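 further: more negative B-score means stronger inhibition of thallium flux through KCNK3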
KCNK9 block – inhibitors of human KCNK9 two-pore domain potassium channel. B-score at 10 µM. AID 488922. 310,000 tested, 1.2% active. HEK293 KCNK9, FluxOR thallium flux fluorescence; hits give low values. Q9NPC2;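 active means ratio B-score over 3 SD below the library mean, with starting fluorescence within 5 SD of its mean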;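 further: negative B-score means less thallium flux so channel inhibition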
hERG protect – compounds protecting human hERG from proarrhythmic drug block | AID 1511 | activation (rescue from dofetilide block), less the hit threshold, % at 10 µM | CHO-hERG, FluxOR thallium flux, dofetilide IC70 present | 310,000 tested, 0.51% active | Q12809;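 active means activation above the mean of controls blocked by dofetilide plus 5 SD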;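 further: thallium influx through hERG after potassium depolarization seen as dye fluorescence rise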
KCNQ1 inh – human KCNQ1 channel inhibition; CHO-K1 KCNQ1, FluxOR thallium flux fluorescence; hits give high values; AID 2642; 310,000 tested, 1.3% active; B-score at 10 µM;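 active means compounds whose thallium flux B-score, printed positive for inhibition, exceeds three library SD while starting fluorescence stays within three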;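 further: channel opened by potassium depolarization with thallium stimulus after 20 min compound exposure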
Target sequence (P51787 whole entry, looked up): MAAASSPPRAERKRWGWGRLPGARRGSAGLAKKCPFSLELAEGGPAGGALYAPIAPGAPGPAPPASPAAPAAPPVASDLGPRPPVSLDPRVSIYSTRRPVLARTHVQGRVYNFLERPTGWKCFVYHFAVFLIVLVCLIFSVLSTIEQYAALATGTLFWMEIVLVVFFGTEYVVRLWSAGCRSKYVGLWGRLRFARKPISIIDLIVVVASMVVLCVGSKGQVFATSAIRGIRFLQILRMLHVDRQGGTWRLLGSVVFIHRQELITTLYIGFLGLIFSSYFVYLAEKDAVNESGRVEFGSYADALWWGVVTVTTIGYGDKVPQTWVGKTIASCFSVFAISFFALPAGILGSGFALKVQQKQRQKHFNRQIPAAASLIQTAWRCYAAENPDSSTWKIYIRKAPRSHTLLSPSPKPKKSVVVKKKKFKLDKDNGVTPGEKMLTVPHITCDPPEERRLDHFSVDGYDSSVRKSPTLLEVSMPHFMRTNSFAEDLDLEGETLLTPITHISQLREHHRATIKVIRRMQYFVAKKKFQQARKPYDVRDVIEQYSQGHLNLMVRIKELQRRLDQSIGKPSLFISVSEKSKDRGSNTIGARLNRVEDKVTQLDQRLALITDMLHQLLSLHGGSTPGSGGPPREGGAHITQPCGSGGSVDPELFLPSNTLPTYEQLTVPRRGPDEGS
KCNQ1 act – potentiators or activators of human KCNQ1 potassium channel; P51787; CHO-K1 KCNQ1, thallium flux FluxOR fluorescence; hits give high values; B-score at 10 µM; 310,000 tested, 0.35% active;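 active means fluorescence ratio B-score, a plate-corrected score, at least three library SD, with initial intensity B-score within 5 SD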
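Material: CHO-K1 cells stably expressing KCNQ1. Medium: assay buffer for compound exposure, DMSO matched across wells. Reagent: K+/Tl+ depolarizing stimulus. Compound dosing: single-concentration screen. Times: 37 °C overnight plating, 90-min dark dye load, 20-min compound pretreatment. Technique: FluxOR Tl+ flux fluorescence.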
* = called active by the depositor; i = inactive; · = no result shown. A selection: hits, their analogues and other compounds. The true share with any hit is near 3.1%.

SMILES	KCNK3 inh	KCNK9 block	hERG protect	KCNQ1 inh	KCNQ1 act
Cc1ccc2c(CC(=O)N3CCN(S(=O)(=O)c4ccccc4)CC3)coc2c1	i	·	·	·	·
COc1ccccc1Cn1c(/C=C/c2ccccc2)nc2ccccc21	i	-7*	-7	i	i
Cc1ccc(F)c([C@H]2[C@@H]3C=CCC[C@@]3(C)C(=O)N2Cc2ccccc2)c1	i	i	-6	8*	i
Cc1ccccc1CN(C)CC(=O)Nc1ccccc1Oc1ccccc1	i	-7.5*	-14	i	i
CCOc1cc(OCC)cc(C(=O)NCCCN2CCOCC2)c1	i	i	0	i	i
CC(C)(C)S(=O)N1Cc2cc(=O)n(Cc3ccccc3)c(CCO)c2[C@@H]1CCO (some centres not stated)	i	·	·	·	·
Cc1cc2ccccn2c1C(=O)c1ccncc1	i	i	-6	i	i
CCOC(=O)/C(=C\c1cccnc1)C(=O)c1cc(C(C)=O)c(Nc2ccccc2)s1	i	i	-9	i	36*
O=[N+]([O-])c1ccc(O)c2ncccc12	i	i	2	i	i
Cc1ccccc1C(=O)NC(=S)NCc1ccccc1	i	i	-9	i	i
COc1ccc(NC(=O)c2ccc3c(SCC(=O)O)c4c(nc3c2)CCCC4)cc1Cl	·	i	7.8*	i	i
N#C/C(=C\C=C\c1ccccc1)c1nc(-c2ccc(Cl)cc2)cs1	i	i	-6	i	i
CC(CCc1ccc(O)cc1)NC(c1ccccc1)c1ccc(Cl)cc1 (configuration not stated)	i	i	-24	12*	i
O=[N+]([O-])c1ccc(Oc2ccc(S(=O)(=O)Nc3ccccc3)cc2)cc1	i	i	-8	i	i
CCOc1cc(C2C(C(=O)OC)=C(C)N=C3SCCC(=O)N32)ccc1OC(C)=O (configuration not stated)	i	i	-6	i	i
Cc1ccc(C)c(NC(=S)NNC(=O)c2csc3c2CCCC3)c1	i	i	-5	i	11*
CCN(CC)S(=O)(=O)c1ccc(Cl)c(C(=O)Nc2ccc(Cl)cc2[N+](=O)[O-])c1	i	-6.6*	-16	i	i
NS(=O)(=O)c1ccc(CCNc2ncnc3c2c(-c2ccccc2)cn3-c2ccc(F)cc2)cc1	i	i	-7	i	i
O=C1C(Cl)=C(N2CCCCC2)C(=O)C(Cl)=C1c1cnc(N2CCCCC2)s1	i	i	-3	7*	i
N#Cc1cccc(NC(=O)c2ccccc2C(=O)O)c1	i	i	-7	i	i
CC(=O)NC1=CC(=C[N+](=O)[O-])C=C1O	i	·	·	·	·
O=C(NC(=S)Nc1ccc(CN2CCOCC2)cc1)c1ccc(-c2cccc(Cl)c2)o1	i	i	-3	i	20*
CCc1ccc(NC(=O)C(=O)NNC(=O)COc2cccc(OC)c2)cc1	i	i	7.2*	i	28*
Cc1ccc2c(cnn2C(=O)CCC(=O)NCc2cccc(Cl)c2)c1	i	i	-11	i	i
O=[N+]([O-])c1ccc(O)c(Nc2ncnc3ccc(Br)cc23)c1	i	i	-6	7*	i
SMILES	KCNK3 inh	KCNK9 block	hERG protect	KCNQ1 inh	KCNQ1 act
COc1ccc(-c2nn(-c3ccccc3)cc2C(=O)NC(=S)NNC(=O)c2ccncc2)cc1	i	i	17*	i	i
O=c1c(Cc2ccc(Cl)cc2Cl)c(O)ccn1Cc1ccncc1	i	i	-4	i	i
C=CC(C)(C)c1c(O)c(CC=C(C)C)c(O)c2c(=O)c3ccc(O)c(O)c3oc12	i	i	-9	6*	i
OC(CNCC(c1ccco1)N1CCCCC1)c1ccccc1 (configuration not stated)	i	i	5.9*	i	i
CC1(C)C2CCC1(C)C(OCC[N+](C)(C)CC(=O)OC1CCCCC1)C2 (configuration not stated)	i	i	-7	7*	i
CC(C)CCN1C(=O)c2ccc(C(=O)Nc3ccc(Br)cc3C(=O)O)cc2C1=O	i	i	-2	6*	i
CCNc1ccc(C(=O)N/N=C/c2c(C)nn(-c3ccccc3)c2N2CCCC2)cc1[N+](=O)[O-]	i	i	-7	6*	i
CC(C)COc1ccc(-c2nn(-c3ccccc3)cc2/C=C2/SC(=S)N(CC(=O)O)C2=O)cc1	i	i	-5	i	8*
